697 NFkB inh: inhibitors of PMA/ionomycin-induced NF-kB reporter, 697 cells, primary screen, B-cell NF-kB inhibitor project, cell-based, luminescence, uHTS | AID 435022, 2010 | 697 B-cell NF-kB luciferase reporter, 16 h | inhibition, % at 4 µM | actives 0.33% (n = 330,000); in the data active = inhibition above about 35%
GPR7 antagonist: GPR7 receptor antagonists, primary screen, cell-based, fluorescence, single concentration. actives 1.1% (n = 290,000). GPR7-expressing cells, fluorescence antagonist assay. AID 1861, 2009. Neuropeptides B/W receptor type 1 (Homo sapiens), P48145. inhibition, % at 4.4 µM; in the data active = inhibition above about 16%, passing the limit was not always enough;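 note: cells stimulated with the agonist NPW; 0% = agonist with vehicle and 100% = vehicle without agonist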
Target sequence (P48145 whole entry, looked up): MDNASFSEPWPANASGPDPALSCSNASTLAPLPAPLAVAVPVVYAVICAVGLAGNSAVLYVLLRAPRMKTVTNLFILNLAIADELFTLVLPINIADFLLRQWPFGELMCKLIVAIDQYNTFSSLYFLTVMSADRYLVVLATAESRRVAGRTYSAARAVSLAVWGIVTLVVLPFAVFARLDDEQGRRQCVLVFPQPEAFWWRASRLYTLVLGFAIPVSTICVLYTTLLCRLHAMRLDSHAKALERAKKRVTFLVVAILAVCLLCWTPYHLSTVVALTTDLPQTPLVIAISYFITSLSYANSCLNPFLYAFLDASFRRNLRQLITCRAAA
HSF1 inhib: HSF1 inhibitors in luciferase reporter cells, primary screen, cell-based, NIH3T3, luminescence; actives 0.77% (n = 300,000); AID 2098, 2009; NIH3T3-HGL HSE-luciferase, MG132-induced, luminescence 8 h; stronger effect = lower value; activity change, negative = inhibition, % at 7.5 µM (by protocol);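 active = more than half of replicate wells show activity change below -50%, luminescence cut by over half; inconclusive = some wells, but at most half, below -50%; inactive = no replicate well below -50%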;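 note: luciferase reports HSF-1 transcriptional activity via heat shock element; 0% = median of DMSO wells and -100% = zero luminescence signal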
HSF-1 act: HSF-1 activators, primary screen, NIH3T3-HGL cells, MG132 stress, luminescence, single point; NIH3T3-HGL HSF-1 luciferase reporter, 8 h; 100% = twice DMSO control signal; activation, % at 9 µM; actives 1.7% (n = 300,000); AID 504408, 2011;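 active = mean replicate activation of at least 50% with a set share of replicates each reaching 50%; inconclusive = only one of those two conditions met; inactive = mean below 50% and too few replicates reaching it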;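 note: 0% = median of the neutral control wells and 100% = twice that signal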
Jurkat NFkB inh: inhibitors of induced NF-kB luciferase reporter, primary screen, TCR NF-kB activation inhibitor project, cell-based, luminescence, uHTS; Jurkat, PMA/ionomycin-induced NF-kB luciferase reporter; actives 0.53% (n = 330,000); inhibition, % at 4 µM; AID 435003, 2010; in the data active = inhibition above about 50%
T cruzi repl: inhibitors of intracellular T. cruzi growth, primary screen, luminescence, NIH3T3 host cells; inhibition, % (concentration not given with the values); T. cruzi beta-gal in NIH3T3, 90 h; AID 1885, 2009; actives 1.4% (n = 300,000);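 active = mean inhibition across valid replicates above about 55%, limit read from the data; inconclusive = mean below that limit but half or more replicates reach it; inactive = mean below it, under half of replicates reach it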;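 note: signal also drops with host cell toxicity which is not excluded here; 0% = plate median of DMSO wells and 100% = zero luminescence signal; higher percent means less beta-gal luminescence so fewer parasites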
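System: mouse NIH/3T3 fibroblasts infected with β-gal-expressing T. cruzi Tulahuen C4 / Input: NIH/3T3 cells, 5,000 per well / Buffer or medium: Low-serum DMEM with 2% FBS / Probe or stimulus: 5000 reporter trypomastigotes per well / Schedule: ≥90 h infection period, 3 h prior cell attachment / Measured by: GalScreen luminescence, 60 min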
Active calls of the source: *; ? = inconclusive; nt = no result shown. The list is not random: actives were taken first. Their share in the collection is about 4.8%.

SMILES | 697 NFkB inh | GPR7 antagonist | HSF1 inhib | HSF-1 act | Jurkat NFkB inh | T cruzi repl
COc1ccc(-n2ccn3c(CCC(=O)N4CCN(c5cccc(C)c5C)CC4)nnc3c2=O)cc1 | -11 | 9 | 3 | 4 | -5 | -25
O=C(NCCc1ccccc1)C(c1cccs1)N(C(=O)CCl)c1ccc(Cl)cc1 (stereo not given) | 27 | 23* | -95* | -96 | 48 | 26
Cc1nc(Cl)sc1C(=O)Nc1ccccc1 | -39 | 1 | -2 | 8 | -7 | 2
CC(=O)Oc1c(Cl)cc(N(C(C)=O)S(=O)(=O)c2ccccc2)c2ccccc12 | -6 | nt | 23 | ? | -1 | -11
O=C(Nc1ccncc1)c1ccc(Cl)c(Cl)c1 | -2 | -9 | 3 | 5 | -8 | 62*
Cc1ccc(C(=O)C[n+]2cccc3cc(C)ccc32)cc1 | 7 | -18 | -9 | -17 | 20 | 58*
O=[N+]([O-])c1nn(-c2ccc3c(c2)OCCO3)n(O)c1=NCc1ccc(F)cc1 | -92 | 4 | 23 | 54* | -107 | 61*
COc1ccccc1OCCCOc1ccc([N+](=O)[O-])cc1Cl | -111 | -2 | 57 | 65* | -61 | 7
Cc1c(C(=O)NCc2ccc3c(c2)OCO3)oc2ccc(S(=O)(=O)N3CCC(C)CC3)cc12 | -75 | 1 | -1 | 4 | 11 | 56*
CN[C@H]1CCc2cc(OC)c(OC)c(OC)c2-c2ccc(N(C)CC(OC)OC)c(=O)cc21 | -12 | 3 | -8 | -11 | 30 | 17
CC12CCC(=O)N1C(C(=O)Nc1nc3ccc(Cl)cc3s1)CS2 (stereo not given) | -4 | nt | 6 | 0 | 1 | -6
O=C(Nc1cccnc1)OC1CCCC1 | 11 | -2 | 5 | -3 | -5 | -7
COCCSc1nnc(NC(=O)COc2ccc3c(c2)OCO3)s1 | 5 | 4 | -2 | 0 | 8 | -4
COCCCNC(=O)c1cc(Sc2ccc(F)cc2)nc2ccccc12 | -33 | -5 | 7 | 21 | -10 | -16
Cc1ccc(C(=O)NNC(=O)c2cc(C)nc3ccccc23)cc1 | 9 | nt | nt | nt | 1 | nt
Cc1ccc(SCCOCCN2CC(C)OC(C)C2)cc1 (stereo not given) | 2 | -5 | 1 | 7 | 0 | 57*
Cc1c(C)n(Cc2ccc(Cl)cc2)c2ccc(C(=O)NCCN3CCOCC3)cc12 | -16 | -5 | 11 | 21 | 4 | 9
N#Cc1ccc(NC(=O)Nc2ccc(Oc3ccc(NC(=O)Nc4ccc(C#N)cc4)cc3)cc2)cc1 | -5 | 10 | 10 | 45 | 22 | 61*
Cc1cc(N2CCN(C)CC2)nc2ccc(NC(=S)NCCCN3CCc4ccccc4C3)cc12 | -21 | -9 | -1 | 11 | -10 | 49
Cc1ccc(N(CC(=O)NC2CCCC2)C(=O)CCC(=O)Nc2nc(C)cs2)cc1 | 3 | 16 | 0 | 8 | -5 | 2
COc1ccc(CN2CCN(Cc3csc(C(C)=O)c3)CC2CCO)c(C)c1C (stereo not given) | -15 | -4 | -4 | 9 | 10 | 55*
c1ccc(CNc2c3ccccc3nc3ccccc23)cc1 | -28 | 5 | -2 | 3 | 14 | 57*
Cc1cccc2nc(CNC(=O)CC3C(=O)NCCN3Cc3cccc(F)c3)cn12 (stereo not given) | 9 | 0 | -2 | 9 | -2 | 58*
O=C(C#Cc1ccccc1)Nc1ccccc1F | -40 | -4 | 58 | 106* | -71 | -5
Cc1ccc(/C=C2/NC(=O)N(Cc3ccc(Br)cc3)C2=O)o1 | 1 | -10 | 33 | 59* | -7 | 7
SMILES | 697 NFkB inh | GPR7 antagonist | HSF1 inhib | HSF-1 act | Jurkat NFkB inh | T cruzi repl
CC1CCN(C(=O)CSc2nc3ccccc3s2)CC1 | -72 | -1 | 30 | 54* | -67 | 15
COc1ccc(C(CNC(=O)c2ccc(OCc3c(C)noc3C)cc2)N2CCCC2)cc1 (stereo not given) | -14 | nt | nt | nt | -15 | nt
CCN(CC)c1ccc(/C=C(/C#N)c2nc3ccc(C)cc3[nH]2)c(OC(C)C)c1 | -28 | 38* | -3 | 1 | -18 | 84*
O=c1oc(-c2ccccc2)nc2sc3c(c12)CCC3 | -6 | -4 | -3 | -27 | 14 | -19
COc1cc2c(cc1OC)CN(C(=O)c1ccc([N+](=O)[O-])o1)CC2 | 23 | -2 | 2 | 7 | 15 | 50
COC(=O)[C@@]12CCCCN1[C@H](c1ccc(-c3ccc(C(C)=O)cc3)c(OC)c1)[C@@H]1C(=O)N(C)C(=O)[C@@H]12 | -27 | nt | -2 | -11 | -15 | 3
COc1ccc(/C(C)=N/NC(=O)c2ccccc2N)cc1 | 17 | 5 | 21 | 28 | -10 | -5
COc1ccc(CCNC(=O)c2cc3c(=O)n4cccc(C)c4nc3n(Cc3ccco3)c2=N)cc1OC | -124 | 15 | 70 | 99* | 38 | 39
CCn1cc(Cl)c(C(=O)N2N=C(c3ccc4ccccc4c3)CC2c2ccccc2O)n1 (stereo not given) | 3 | -10 | -2 | 4 | -8 | 56*
CSc1c(C#N)c(N)nc2sc(C(=O)c3ccccc3)c(N)c12 | -8 | 6 | 81 | 116* | 5 | ?
CC(C)(C)c1cc(C(=O)NCc2cc(F)cc3c2OCOC3)n(Cc2ccccc2)n1 | -50 | -22 | 42 | 56* | -36 | 6
CCN1CCN(CCCNC(=O)c2ccc(/C=C3/Sc4ccccc4N(Cc4ccccc4F)C3=O)cc2)CC1 | -15 | 3 | 3 | -7 | -21 | 57*
Cc1ccc(C(=O)N/C(=C\c2ccc(Br)cc2)c2nc(=S)[nH][nH]2)cc1 | -45 | 0 | -69* | -75 | -14 | 7
CC(C)c1ccc(NC(=O)c2cccc(NC3=NC4CS(=O)(=O)CC4S3)c2)cc1 (stereo not given) | -20 | 0 | 2 | 9 | -12 | -3
O=C(O)c1ccccc1OCc1ccccc1Br | 11 | -1 | -1 | 8 | 5 | -8
C/C(Cn1cnc([N+](=O)[O-])n1)=N\NC(=O)c1cccc(F)c1 | 13 | -4 | 1 | -19 | 6 | 63*
CC(C)N(Cc1ccccc1)C(=O)CN1C(=O)NC2(CCOc3ccccc32)C1=O (stereo not given) | 23 | nt | nt | nt | 33 | nt
O=C(Nc1ccc2c(c1)OCO2)NC1(C(F)(F)F)Oc2ccccc2O1 | 7 | 8 | 5 | 20 | -5 | -12
